Results from ChEMBL document CHEMBL1147807, “Identification of 2-acylaminothiophene-3-carboxamides as potent inhibitors of FLT3” (Bioorg Med Chem Lett, 2006).

What was measured:
[1] = molecular target: Ribosomal protein S6 kinase alpha-1 (Homo sapiens) (UniProt Q15418); test: Inhibition of human Rsk1 at 3 uM in presence of 10 uM ATP
Method in brief: (§1)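 Selectivity panel run at a single compound concentration of 3 µM with 10 µM ATP. Read-out is % inhibition of each kinase. Values are averages of duplicate experiments.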

[2] = molecular target: Glycogen synthase kinase-3 beta (Homo sapiens) (UniProt P49841); test: Inhibition of human GSK3-beta at 3 uM in presence of 10 uM ATP; method in brief: as §1
[3] = molecular target: Cyclin-dependent kinase 7/ cyclin H (Homo sapiens) (UniProt P51946+P50613); test: Inhibition of human CDK7/cyclin H/MAT1 at 3 uM in presence of 10 uM ATP; format: protein-complex assay; method in brief: as §1
[4] = molecular target: Tyrosine-protein kinase ABL2 (Homo sapiens) (UniProt P42684); test: Inhibition of human Arg kinase at 3 uM in presence of 10 uM ATP; method in brief: as §1
Tyrosine-protein kinase ABL2 (Homo sapiens), sequence (P42684 whole entry): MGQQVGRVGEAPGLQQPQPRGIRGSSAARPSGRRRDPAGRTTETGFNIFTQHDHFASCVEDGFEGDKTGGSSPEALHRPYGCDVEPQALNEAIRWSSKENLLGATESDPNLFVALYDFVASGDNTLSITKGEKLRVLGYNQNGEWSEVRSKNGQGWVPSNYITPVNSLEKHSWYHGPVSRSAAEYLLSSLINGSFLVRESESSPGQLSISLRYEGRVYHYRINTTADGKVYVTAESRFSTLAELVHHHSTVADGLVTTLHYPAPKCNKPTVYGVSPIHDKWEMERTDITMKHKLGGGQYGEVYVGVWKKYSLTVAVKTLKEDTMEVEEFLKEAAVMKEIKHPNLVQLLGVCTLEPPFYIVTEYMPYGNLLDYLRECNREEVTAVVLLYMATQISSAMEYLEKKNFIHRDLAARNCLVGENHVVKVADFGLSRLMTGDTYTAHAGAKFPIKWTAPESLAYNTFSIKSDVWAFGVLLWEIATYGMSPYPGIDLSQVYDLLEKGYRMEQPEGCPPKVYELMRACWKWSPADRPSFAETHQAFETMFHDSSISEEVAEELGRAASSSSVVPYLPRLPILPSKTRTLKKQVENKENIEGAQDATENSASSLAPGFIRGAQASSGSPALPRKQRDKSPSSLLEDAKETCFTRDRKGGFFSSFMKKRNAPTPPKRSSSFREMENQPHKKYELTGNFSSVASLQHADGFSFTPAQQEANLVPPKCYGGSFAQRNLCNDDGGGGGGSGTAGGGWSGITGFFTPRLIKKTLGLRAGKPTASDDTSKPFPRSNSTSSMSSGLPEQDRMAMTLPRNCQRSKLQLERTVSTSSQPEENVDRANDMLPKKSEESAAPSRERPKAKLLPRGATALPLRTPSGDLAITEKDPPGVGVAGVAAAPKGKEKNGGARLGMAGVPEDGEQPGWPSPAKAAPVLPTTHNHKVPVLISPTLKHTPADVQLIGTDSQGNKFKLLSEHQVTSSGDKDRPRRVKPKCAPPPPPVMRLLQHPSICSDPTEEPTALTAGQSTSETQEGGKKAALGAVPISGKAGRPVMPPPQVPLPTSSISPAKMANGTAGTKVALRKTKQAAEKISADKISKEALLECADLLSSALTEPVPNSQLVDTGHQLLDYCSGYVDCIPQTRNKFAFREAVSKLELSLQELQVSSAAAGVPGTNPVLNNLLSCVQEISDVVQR

[5] = molecular target: Tyrosine-protein kinase ABL1 (Homo sapiens) (UniProt P00519); test: Inhibition of human Abl kinase at 3 uM in presence of 10 uM ATP; method in brief: as §1
MV4-11 = test: Antiproliferative activity against human MV4-11 cells
Rattus norvegicus = species: Rattus norvegicus; test: Inhibition of rat AMPK at 3 uM in presence of 10 uM ATP; method in brief: as §1
[6] = molecular target: RAF proto-oncogene serine/threonine-protein kinase (Homo sapiens) (UniProt P04049); test: Inhibition of human c-RAF at 3 uM in presence of 10 uM ATP; method in brief: as §1
RAF proto-oncogene serine/threonine-protein kinase (Homo sapiens), sequence (P04049 whole entry): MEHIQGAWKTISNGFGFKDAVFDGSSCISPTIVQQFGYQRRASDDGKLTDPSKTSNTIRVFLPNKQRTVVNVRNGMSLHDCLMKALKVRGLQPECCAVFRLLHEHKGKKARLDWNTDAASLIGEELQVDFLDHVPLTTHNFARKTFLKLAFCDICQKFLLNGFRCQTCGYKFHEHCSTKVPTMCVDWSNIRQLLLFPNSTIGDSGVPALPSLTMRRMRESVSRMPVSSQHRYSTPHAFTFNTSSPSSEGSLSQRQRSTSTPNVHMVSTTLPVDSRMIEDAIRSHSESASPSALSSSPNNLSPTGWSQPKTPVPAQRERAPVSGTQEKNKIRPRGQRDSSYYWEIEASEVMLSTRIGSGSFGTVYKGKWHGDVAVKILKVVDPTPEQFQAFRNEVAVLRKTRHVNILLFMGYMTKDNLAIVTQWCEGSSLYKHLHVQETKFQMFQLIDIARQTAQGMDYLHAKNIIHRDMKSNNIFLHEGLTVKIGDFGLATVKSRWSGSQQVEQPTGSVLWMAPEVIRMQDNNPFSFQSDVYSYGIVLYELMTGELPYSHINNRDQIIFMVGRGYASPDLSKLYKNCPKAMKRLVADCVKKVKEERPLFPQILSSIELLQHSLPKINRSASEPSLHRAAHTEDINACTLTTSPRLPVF

[7] = molecular target: Tyrosine-protein kinase receptor UFO (Homo sapiens) (UniProt P30530); test: Inhibition of human Axl kinase at 3 uM in presence of 10 uM ATP; method in brief: as §1
[8] = molecular target: Tyrosine-protein kinase Fyn (Homo sapiens) (UniProt P06241); test: Inhibition of human Fyn at 3 uM in presence of 10 uM ATP; method in brief: as §1
Tyrosine-protein kinase Fyn (Homo sapiens), sequence (P06241 2-537 limits assumed): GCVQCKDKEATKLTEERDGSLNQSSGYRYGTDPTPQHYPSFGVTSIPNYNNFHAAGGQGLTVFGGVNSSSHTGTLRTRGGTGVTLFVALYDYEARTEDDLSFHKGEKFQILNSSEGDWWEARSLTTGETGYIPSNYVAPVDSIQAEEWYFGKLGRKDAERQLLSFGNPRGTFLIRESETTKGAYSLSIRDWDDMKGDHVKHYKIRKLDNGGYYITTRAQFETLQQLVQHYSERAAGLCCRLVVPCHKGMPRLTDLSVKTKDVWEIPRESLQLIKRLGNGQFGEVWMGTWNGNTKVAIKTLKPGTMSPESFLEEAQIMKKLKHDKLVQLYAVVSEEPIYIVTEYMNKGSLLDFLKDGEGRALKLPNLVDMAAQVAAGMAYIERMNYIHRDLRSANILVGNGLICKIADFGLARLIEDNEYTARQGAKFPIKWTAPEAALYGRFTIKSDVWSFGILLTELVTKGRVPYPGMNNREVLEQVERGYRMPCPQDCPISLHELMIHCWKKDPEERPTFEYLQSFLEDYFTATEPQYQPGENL

[9] = molecular target: Tyrosine-protein kinase BTK (Homo sapiens) (UniProt Q06187); test: Inhibition of human BTK kinase at 3 uM in presence of 10 uM ATP; method in brief: as §1
Tyrosine-protein kinase BTK (Homo sapiens), sequence (Q06187 whole entry): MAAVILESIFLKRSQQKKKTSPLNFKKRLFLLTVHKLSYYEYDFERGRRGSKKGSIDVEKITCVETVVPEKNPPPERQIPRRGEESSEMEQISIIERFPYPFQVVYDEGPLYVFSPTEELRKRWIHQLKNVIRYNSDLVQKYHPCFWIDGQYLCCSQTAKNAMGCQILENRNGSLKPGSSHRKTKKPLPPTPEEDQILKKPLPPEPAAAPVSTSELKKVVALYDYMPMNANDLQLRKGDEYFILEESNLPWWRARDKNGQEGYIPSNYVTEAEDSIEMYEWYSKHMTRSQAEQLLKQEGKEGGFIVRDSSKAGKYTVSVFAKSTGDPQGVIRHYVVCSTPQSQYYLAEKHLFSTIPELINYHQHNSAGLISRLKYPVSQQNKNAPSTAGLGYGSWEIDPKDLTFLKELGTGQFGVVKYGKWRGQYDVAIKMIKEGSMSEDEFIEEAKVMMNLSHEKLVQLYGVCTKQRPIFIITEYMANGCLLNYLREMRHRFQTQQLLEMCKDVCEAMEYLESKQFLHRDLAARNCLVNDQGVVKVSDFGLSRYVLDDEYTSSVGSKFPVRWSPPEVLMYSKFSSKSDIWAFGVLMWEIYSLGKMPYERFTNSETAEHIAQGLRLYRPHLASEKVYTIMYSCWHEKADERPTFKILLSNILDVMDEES

[10] = molecular target: Hepatocyte growth factor receptor (Homo sapiens) (UniProt P08581); test: Inhibition of human Met at 3 uM in presence of 10 uM ATP; method in brief: as §1
Hepatocyte growth factor receptor (Homo sapiens), sequence (P08581 whole entry): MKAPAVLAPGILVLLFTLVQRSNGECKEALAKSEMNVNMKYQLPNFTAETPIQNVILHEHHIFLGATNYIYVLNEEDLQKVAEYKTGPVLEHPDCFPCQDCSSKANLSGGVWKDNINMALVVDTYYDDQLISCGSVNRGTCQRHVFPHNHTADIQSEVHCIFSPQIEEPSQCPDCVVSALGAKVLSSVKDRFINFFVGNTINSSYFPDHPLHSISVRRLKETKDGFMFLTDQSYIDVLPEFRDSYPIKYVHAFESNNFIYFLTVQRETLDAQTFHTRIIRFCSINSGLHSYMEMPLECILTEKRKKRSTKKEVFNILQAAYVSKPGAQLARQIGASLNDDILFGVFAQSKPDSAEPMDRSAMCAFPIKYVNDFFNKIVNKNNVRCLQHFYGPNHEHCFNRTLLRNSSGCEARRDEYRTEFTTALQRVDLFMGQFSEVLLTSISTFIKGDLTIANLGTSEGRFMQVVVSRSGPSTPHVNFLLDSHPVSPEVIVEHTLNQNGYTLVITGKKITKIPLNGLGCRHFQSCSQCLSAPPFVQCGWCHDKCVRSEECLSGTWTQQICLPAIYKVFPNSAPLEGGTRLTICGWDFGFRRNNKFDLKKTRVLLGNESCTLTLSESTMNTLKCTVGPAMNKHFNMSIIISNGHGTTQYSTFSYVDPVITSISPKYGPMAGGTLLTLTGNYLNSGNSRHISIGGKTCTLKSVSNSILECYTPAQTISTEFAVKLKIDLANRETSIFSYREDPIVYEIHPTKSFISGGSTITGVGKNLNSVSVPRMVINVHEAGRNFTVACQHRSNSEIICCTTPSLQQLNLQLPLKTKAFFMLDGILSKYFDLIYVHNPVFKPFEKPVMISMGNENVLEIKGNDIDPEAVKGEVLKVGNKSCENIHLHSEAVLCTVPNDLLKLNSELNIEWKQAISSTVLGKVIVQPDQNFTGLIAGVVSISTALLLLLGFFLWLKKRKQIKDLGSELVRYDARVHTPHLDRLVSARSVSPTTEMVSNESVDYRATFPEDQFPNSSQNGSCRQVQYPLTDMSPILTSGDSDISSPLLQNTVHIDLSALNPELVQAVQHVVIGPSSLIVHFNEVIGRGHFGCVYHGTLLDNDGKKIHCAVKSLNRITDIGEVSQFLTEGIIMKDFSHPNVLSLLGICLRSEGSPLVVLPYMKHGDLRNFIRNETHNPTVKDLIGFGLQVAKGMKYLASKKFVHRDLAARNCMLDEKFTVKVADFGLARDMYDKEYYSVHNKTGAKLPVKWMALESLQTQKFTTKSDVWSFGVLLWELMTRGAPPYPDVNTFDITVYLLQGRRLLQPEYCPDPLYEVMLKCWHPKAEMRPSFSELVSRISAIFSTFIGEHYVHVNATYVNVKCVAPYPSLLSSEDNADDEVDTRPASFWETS

[11] = molecular target: Mitogen-activated protein kinase 10 (Homo sapiens) (UniProt P53779); test: Inhibition of human JNK3 at 3 uM in presence of 10 uM ATP; method in brief: as §1
Mitogen-activated protein kinase 10 (Homo sapiens), sequence (P53779 whole entry): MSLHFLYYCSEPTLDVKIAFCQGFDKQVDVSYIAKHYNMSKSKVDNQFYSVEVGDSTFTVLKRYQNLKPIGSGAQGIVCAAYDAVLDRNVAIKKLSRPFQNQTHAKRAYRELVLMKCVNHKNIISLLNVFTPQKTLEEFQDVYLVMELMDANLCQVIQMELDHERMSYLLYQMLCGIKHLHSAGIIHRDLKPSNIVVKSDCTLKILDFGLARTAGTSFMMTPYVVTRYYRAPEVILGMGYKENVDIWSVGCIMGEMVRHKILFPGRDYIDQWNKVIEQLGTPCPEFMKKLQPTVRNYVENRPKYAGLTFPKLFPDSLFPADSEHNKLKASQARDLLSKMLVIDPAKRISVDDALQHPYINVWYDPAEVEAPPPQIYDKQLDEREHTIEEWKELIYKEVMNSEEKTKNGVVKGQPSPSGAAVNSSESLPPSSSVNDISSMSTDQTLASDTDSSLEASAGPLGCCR

[12] = molecular target: T1, Receptor-type tyrosine-protein kinase FLT3 (Homo sapiens, UniProt P36888); test: Inhibition of FLT3
T1 sequence (P36888 whole entry): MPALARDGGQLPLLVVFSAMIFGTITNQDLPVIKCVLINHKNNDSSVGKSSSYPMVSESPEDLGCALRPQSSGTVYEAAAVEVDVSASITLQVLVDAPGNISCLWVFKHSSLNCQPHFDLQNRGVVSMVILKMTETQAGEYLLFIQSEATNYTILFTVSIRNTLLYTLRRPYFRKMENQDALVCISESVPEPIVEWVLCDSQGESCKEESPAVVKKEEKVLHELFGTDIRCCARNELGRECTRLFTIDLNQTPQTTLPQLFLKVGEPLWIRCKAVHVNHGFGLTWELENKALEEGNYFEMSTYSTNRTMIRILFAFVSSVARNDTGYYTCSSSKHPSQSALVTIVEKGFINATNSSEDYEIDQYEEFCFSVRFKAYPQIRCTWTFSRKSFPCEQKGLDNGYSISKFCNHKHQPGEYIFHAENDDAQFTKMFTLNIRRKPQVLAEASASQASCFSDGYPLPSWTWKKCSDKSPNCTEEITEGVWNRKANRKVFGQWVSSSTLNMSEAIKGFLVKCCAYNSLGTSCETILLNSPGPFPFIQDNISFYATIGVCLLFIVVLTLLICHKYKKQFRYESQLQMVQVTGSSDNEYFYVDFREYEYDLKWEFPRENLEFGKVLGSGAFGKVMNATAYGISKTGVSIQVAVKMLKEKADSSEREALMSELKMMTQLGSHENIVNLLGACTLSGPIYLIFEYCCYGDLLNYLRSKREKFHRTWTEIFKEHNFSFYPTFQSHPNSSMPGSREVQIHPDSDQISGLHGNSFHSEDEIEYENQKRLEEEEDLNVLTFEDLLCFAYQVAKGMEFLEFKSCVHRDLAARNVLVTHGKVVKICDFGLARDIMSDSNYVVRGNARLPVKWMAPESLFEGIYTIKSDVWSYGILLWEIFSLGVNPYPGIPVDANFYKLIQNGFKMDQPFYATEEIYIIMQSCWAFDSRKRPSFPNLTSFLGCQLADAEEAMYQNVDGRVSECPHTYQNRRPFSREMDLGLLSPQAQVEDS

[13] = molecular target: T2, Serine/threonine-protein kinase D1 (Homo sapiens) (UniProt Q15139); test: Inhibition of human PKC mu at 3 uM in presence of 10 uM ATP; method in brief: as §1
T2 sequence (whole entry): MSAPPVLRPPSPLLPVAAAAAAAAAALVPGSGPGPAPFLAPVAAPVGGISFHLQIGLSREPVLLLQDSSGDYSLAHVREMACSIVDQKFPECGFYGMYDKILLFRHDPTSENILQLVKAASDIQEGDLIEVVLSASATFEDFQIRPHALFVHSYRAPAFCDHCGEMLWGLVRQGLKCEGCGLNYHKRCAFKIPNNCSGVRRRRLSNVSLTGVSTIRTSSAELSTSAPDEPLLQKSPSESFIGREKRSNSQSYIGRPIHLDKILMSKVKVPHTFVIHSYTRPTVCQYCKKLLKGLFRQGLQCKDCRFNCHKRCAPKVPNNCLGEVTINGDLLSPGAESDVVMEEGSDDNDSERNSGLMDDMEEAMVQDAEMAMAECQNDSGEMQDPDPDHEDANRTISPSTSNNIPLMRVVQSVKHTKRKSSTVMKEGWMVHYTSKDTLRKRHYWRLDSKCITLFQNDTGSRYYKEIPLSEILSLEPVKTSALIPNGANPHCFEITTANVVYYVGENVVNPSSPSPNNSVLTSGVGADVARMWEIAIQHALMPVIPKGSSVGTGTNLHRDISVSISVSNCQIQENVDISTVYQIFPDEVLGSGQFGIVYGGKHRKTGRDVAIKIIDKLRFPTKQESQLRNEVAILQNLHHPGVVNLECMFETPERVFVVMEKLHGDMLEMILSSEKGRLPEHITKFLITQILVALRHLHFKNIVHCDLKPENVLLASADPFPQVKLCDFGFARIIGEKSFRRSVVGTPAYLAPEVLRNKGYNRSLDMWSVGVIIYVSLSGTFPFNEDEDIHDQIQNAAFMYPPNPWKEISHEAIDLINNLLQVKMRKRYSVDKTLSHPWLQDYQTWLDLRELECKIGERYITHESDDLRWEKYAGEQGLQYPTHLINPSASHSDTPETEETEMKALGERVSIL

[14] = molecular target: BDNF/NT-3 growth factors receptor (Homo sapiens) (UniProt Q16620); test: Inhibition of human TrkB at 3 uM in presence of 10 uM ATP; method in brief: as §1

SMILES: COc1ccc(C(=O)Nc2sc3c(c2C(N)=O)CCCC3)cc1OC
- inhibition [1]: 3%
- inhibition [2]: -2%
- inhibition [3]: -1%
- inhibition [4]: 49%
- inhibition [5]: 21%
- IC50 (MV4-11): 340 nM
- inhibition (Rattus norvegicus): -4%
- inhibition [6]: -1%
- inhibition [7]: -10%
- inhibition [8]: 33%
- inhibition [9]: 14%
- inhibition [10]: 13%
- inhibition [11]: -6%
- IC50 [12]: 42 nM
- inhibition [13]: 3%
- inhibition [14]: 39%
